Screening results from PubChem.
Rows were chosen to be rich in hits. Some 4.3% of all compounds tested hit in one or more screens of this group.
TAAR1 ag: agonists of human TAAR1; CHO RD-HGA16 TAAR1, Fluo-8 calcium fluorescence; vehicle wells 0%, saturating PEA agonist 100%; activation, % at 3 µM; 360,000 tested, 0.99% active; AID 624467;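 active means activation above the mean activation of all test compounds in the run plus 3 SD, cut at about 38% in these data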
Target sequence (Q96RJ0 whole entry, looked up): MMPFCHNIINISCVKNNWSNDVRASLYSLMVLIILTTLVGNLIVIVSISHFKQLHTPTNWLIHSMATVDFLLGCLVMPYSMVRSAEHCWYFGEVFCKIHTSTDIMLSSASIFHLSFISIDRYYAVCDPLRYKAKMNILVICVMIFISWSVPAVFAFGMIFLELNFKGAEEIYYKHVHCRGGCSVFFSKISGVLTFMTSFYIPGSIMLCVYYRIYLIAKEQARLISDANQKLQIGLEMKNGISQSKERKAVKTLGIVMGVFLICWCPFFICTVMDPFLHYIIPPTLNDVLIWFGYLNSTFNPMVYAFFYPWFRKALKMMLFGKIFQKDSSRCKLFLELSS
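Assay system: CHO-derived RD-HGA16 cells with stable Gα16 and human TAAR1; timing: 17-24 h seeding, 75 min 37 °C dye, 30 min RT; read-out: % activation from peak over basal fluorescence ratio, DMSO-to-PEA scaled; measured by: kinetic Fluo-8 calcium fluorescence; benchmarks: low control DMSO, high control PEA (EC100); doses: 3 µM single concentration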
OX1R antag-1: blocks the human orexin 1 receptor. O43613. CHO/OX1R cells, Fluo-8 calcium fluorescence, orexin A. inhibition, % at 5 µM. 330,000 tested, 0.43% active;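 active means inhibition above its plate's threshold, mean inhibition of all tested compounds on the plate plus 3 SD, cut at about 37% in these data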;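 further: 0% = orexin A challenge wells and 100% = SB-334867-A antagonist wells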
Target sequence (O43613 whole entry, looked up): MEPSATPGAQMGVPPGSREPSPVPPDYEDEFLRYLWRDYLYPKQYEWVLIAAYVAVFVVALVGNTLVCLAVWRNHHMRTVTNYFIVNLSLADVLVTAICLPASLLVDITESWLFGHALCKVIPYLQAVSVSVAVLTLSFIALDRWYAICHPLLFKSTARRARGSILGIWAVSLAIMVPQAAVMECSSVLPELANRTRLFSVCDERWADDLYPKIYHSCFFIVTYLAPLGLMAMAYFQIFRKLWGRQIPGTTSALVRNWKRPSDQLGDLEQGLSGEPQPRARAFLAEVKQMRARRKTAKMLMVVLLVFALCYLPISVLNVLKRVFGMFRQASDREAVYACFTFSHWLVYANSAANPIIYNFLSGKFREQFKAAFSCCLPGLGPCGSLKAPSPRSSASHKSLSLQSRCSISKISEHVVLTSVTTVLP
GalR3 antagonist: antagonists of human GalR3; O60755; HEK293 GalR3-CNG cAMP membrane potential fluorescence; galR3 body fused to GalR1 C-terminus; inhibition, % at 3 µM; 360,000 tested, 0.44% active; AID 651719;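 active means inhibition above the screen-wide average plus 3 SD, cut at about 13% in these data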;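 further: forskolin and galanin both at EC90 stimulate the cells; cAMP rise reported by CNG channel membrane potential dye signal; 0% = forskolin plus galanin with DMSO and 100% = forskolin alone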
TAAR1 antagonist: human TAAR1 antagonism. Q96RJ0. CHO RD-HGA16 TAAR1, Fluo-8 calcium fluorescence, antagonist. inhibition, % at 3 µM. 360,000 tested, 1.5% active. AID 624466;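 active means inhibition above a per-plate cutoff, the mean inhibition of test compounds on that plate plus 3 SD, cut at about 49% in these data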;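 further: 0% = DMSO plus EC80 beta-PEA response and 100% = DMSO alone without agonist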
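Test system: hTAAR1-expressing CHO RD-HGA16 cells, Gα16-coupled; Probe or stimulus: EC80 β-phenethylamine stimulus; Compound dosing: single nominal final test compound concentration of 3 µM; Timing: 140 s kinetic read after compound, 140 s after agonist; Signal: Fluo-8 calcium-sensitive fluorescence; Measure: % inhibition of agonist calcium response; Controls: DMSO and EC80 PEA controls.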
CHO parental Ca: counter-screen: ATP calcium response change in parental CHO cells; AID 463079; parental CHO-K1, ATP-induced calcium, Fluo-8 fluorescence; 330,000 tested, 0.63% active; inhibition, % at 5.6 µM;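 active means inhibition above that plate's mean sample inhibition plus 3 SD, cut at about 26% in these data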;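 further: 0% = ATP-challenged DMSO wells and 100% = DMSO wells without ATP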
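Assay system – parental CHO cells · Reagent – ATP stimulus · Detection – intracellular calcium via Fluo-8 no-wash fluorescent dye · Evaluation – percent inhibition of ATP-evoked calcium rise, normalized to controls · Controls – ATP wells versus no-ATP DMSO wells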
OX1R antag-2: blocks the human orexin 1 receptor. O43613. 330,000 tested, 1.8% active. AID 485270. OX1R-expressing cells, FRET antagonist read-out. inhibition, % at 6.6 µM; in the data active means inhibition mostly above about 38%, no sharp cut-off; inactive means mostly below about 40%;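 further: 0% = agonist challenge alone and 100% = reference antagonist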
TAAR1 ag confirm: human TAAR1 agonism, confirmed | shares compounds with TAAR1 ag | CHO RD-HGA16 TAAR1, Fluo-8 calcium fluorescence; scaled: DMSO 0%, maximal phenethylamine 100% | activation, % at 3 µM | 2,400 tested, 82% active;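 active means activation above a cutoff set at the run's mean compound activation plus 3 SD, cut at about 39% in these data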
Ga16 ag counter: counter-screen for TAAR1 agonists: nonselective agonists in parental cells. shares compounds with TAAR1 ag. CHO-Ga16 parental, Fluo-8 calcium fluorescence; normalized to maximal ATP response, DMSO zero. activation, % at 3 µM. 2,400 tested, 50% active. AID 651787;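 active means activation above the run cutoff, the mean activation over all tested wells plus 3 SD, cut at about 12% in these data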;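 further: 0% = DMSO wells and 100% = maximal ATP response on the peak over basal ratio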
TAAR1 desensitize: counter-screen for human TAAR1 agonists: agonists that desensitize TAAR1; shares compounds with TAAR1 ag; CHO RD-HGA16 hTAAR1, Fluo-8 calcium, beta-PEA response inhibition; inhibition, % at 3 µM; 2,400 tested, 46% active;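 active means inhibition above the run cutoff, the mean inhibition of all test compounds plus 3 SD, cut at about 49% in these data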;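 further: beta-PEA stimulus applied at its EC80; loss of beta-PEA calcium signal after compound pretreatment read as receptor desensitization; 0% = DMSO with beta-PEA at EC80 and 100% = DMSO alone without agonist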
Ga16 nonsel ant: counter-screen for TAAR1 agonists: nonselective Ga16 antagonists. CHO-Ga16 ATP-induced calcium, Fluo-8 fluorescence. 2,400 tested, 39% active. inhibition, % at 3 µM. shares compounds with TAAR1 ag;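 active means inhibition above the plate's mean compound inhibition plus 3 SD, computed per plate, cut at about 22% in these data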;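 further: 0% = EC80 ATP with DMSO and 100% = DMSO wells without ATP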
* = called active by the depositor; . = no result given.

SMILES	TAAR1 ag	OX1R antag-1	GalR3 antagonist	TAAR1 antagonist	CHO parental Ca	OX1R antag-2	TAAR1 ag confirm	Ga16 ag counter	TAAR1 desensitize	Ga16 nonsel ant
Cc1cc([N+](=O)[O-])nn1CC(=O)N1CCc2ccccc2C1	61.2*	-18.9	0.8	-1.6	-1.7	24.0	44.6*	7.9	11.9	5.3
COc1ccc(C(c2nnnn2CCc2ccccc2)N2CCN(C3CCCC3)CC2)cc1 (configuration not stated)	71.3*	-29.1	-5.7	54.2*	-16.5	15.0	85.3*	1.6	60.7*	5.6
CCN1CCc2c(sc(NC(=O)Nc3ccc(Cl)c(Cl)c3)c2C(N)=O)C1	177.8*	99.5*	-2.3	101.5*	93.8*	23.7	164.3*	176.8*	90.1*	88.1*
COc1ccc(CCn2c(C3CCCCC3)nc3c(c(=O)c4ccccc4n3C)c2=O)cc1	111.4*	15.6	-5.5	96.4*	-15.7	3.1	64.9*	61.3*	78.4*	64.5*
O=C(NCCc1ccccc1)C(c1ccncc1)N(C(=O)c1csnn1)C1CC1 (configuration not stated)	83.2*	-26.9	-3.9	49.3*	-15.1	21.7	90.8*	0.1	67.7*	0.9
COC(=O)C1=C(C)N(Cc2cccc(C(F)(F)F)c2)C(=NCC2CC2)NC1c1ccccc1 (configuration not stated)	120.7*	.	-7.2	97.1*	.	.	114.6*	79.0*	100.0*	73.9*
O=C(CSc1nc2ccccc2c(=O)n1NC(=O)Cc1ccccc1)NCc1ccco1	8.0	-22.2	-4.4	2.1	-13.2	16.5	.	.	.	.
COc1ccc(CCN2C(=O)CN=C2Nc2ccc(F)cc2)cc1OC	4.7	2.9	-0.3	0.2	-19.8	33.3	.	.	.	.
O=[N+]([O-])c1[nH]cnc1/C=C/c1ccccc1	.	-15.4	0.2	.	3.3	24.3	.	3.4	.	13.4
CC(C)c1nc2c(c(=O)c3ccccc3n2C)c(=O)n1CCc1ccccc1	76.3*	-16.7	-4.2	22.8	-32.5	19.0	42.9*	37.1*	27.6	19.6
Cc1ccc(-c2nc3c(Cl)cc(Cl)cc3c(=O)n2O)cc1	79.5*	6.7	-6.5	39.0	13.1	15.3	48.7*	51.9*	19.0	17.8
CCCNS(=O)(=O)c1ccc(Oc2ncc(C(F)(F)F)cc2Cl)cc1	53.2*	-10.8	-5.3	39.0	-14.2	12.0	39.6*	22.8*	29.4	17.1
COc1ccc(OC(C)C(=O)NC(C)c2ccccc2)cc1 (configuration not stated)	-1.9	2.4	-10.6	-0.7	-16.0	8.1	.	.	.	.
COC(=O)c1ccc(/C=C/C(=O)OCC(=O)NCc2cccs2)cc1	2.6	-19.5	-3.7	11.5	-8.9	5.8	.	.	.	.
Cc1cc(C)c(NC(=O)COC(=O)c2ccc([N+](=O)[O-])s2)c(C)c1	3.1	-1.7	-2.5	-14.8	-5.3	29.7	.	.	.	.
C/C(=N\NC(=O)c1nnn(-c2nonc2N)c1-c1ccc2c(c1)OCO2)c1ccccc1	60.2*	19.0	-3.7	2.7	-12.2	26.1	96.1*	46.4*	22.3	13.1
Cc1ccc(C(=O)NNC(=O)c2ccccc2O)cc1S(=O)(=O)N1CCCCC1	3.3	-37.7	0.4	7.4	-22.8	23.0	.	.	.	.
c1ccc(OCC2CCNCC2)nc1	3.9	-22.0	-8.5	1.8	4.0	2.3	.	.	.	.
COc1ccncc1-c1ccccc1C1=CC(=O)CC(C)(C)C1=O	3.4	.	2.2	-9.9	.	.	.	.	.	.
Cc1ccc(NS(=O)(=O)c2ccc(C(=O)NCC(c3ccco3)N(C)C)cc2)cc1 (configuration not stated)	105.2*	6.4	-1.7	53.8*	-2.4	-10.9	107.6*	48.6*	64.6*	33.4*
COC(=O)c1ccc(Oc2c(Cl)cccc2[N+](=O)[O-])cc1	7.2	-27.7	-2.3	-32.0	-26.2	26.7	.	.	.	.
COc1ccc(-c2cc(C(=O)N3CCCCCC3)c3ccccc3n2)c(OC)c1	1.4	-36.2	-1.5	34.8	-27.7	28.6	.	.	.	.
OCCNc1nc(Nc2ccccc2)nc2ccccc12	96.6*	-25.2	-3.6	92.1*	-12.6	9.8	88.8*	1.6	97.9*	11.2
COc1cccc(-c2c(C(=O)N/N=C/c3ccoc3)nnn2-c2nonc2N)c1	72.3*	-20.7	-4.3	-13.5	-2.4	20.8	128.6*	76.0*	39.7	13.9
COCCCNC(=O)CN1C(=O)/C(=C/c2ccccc2C)Sc2ccccc21	4.3	-13.7	-4.8	-19.7	-10.7	46.7	.	.	.	.
SMILES	TAAR1 ag	OX1R antag-1	GalR3 antagonist	TAAR1 antagonist	CHO parental Ca	OX1R antag-2	TAAR1 ag confirm	Ga16 ag counter	TAAR1 desensitize	Ga16 nonsel ant
Cc1ccc(S(=O)(=O)N2CCCCC2CCNC(=O)C(=O)NCCc2ccco2)cc1 (configuration not stated)	-0.3	9.1	1.7	-36.3	-22.7	48.4	.	.	.	.
N/C(Cc1cccc2ccccc12)=N\OC(=O)c1ccccc1F	70.1*	.	0.2	33.4	.	.	80.8*	0.1	47.2	3.2
CCCCN1C(=O)C(CC(=O)NC2CCCCC2)CC(C(=O)N(C(C)C)C(C)C)=C1C (configuration not stated)	5.9	.	-5.8	-7.5	.	.	.	.	.	.
CCN(CC)C(=O)c1cc2cc([N+](=O)[O-])ccc2s1	11.3	-15.6	-4.0	-5.2	-3.1	50.2	.	.	.	.
CCCc1cnc(Nc2nc(C(N)Cc3ccc(C(F)(F)F)cc3)cs2)nc1 (configuration not stated)	68.3*	.	-2.6	34.0	.	.	79.6*	63.0*	54.5*	59.4*
O=C(Nc1ccc2c(c1)OCO2)c1cc(C2CCCCN2C(=O)c2ccc3c(c2)CCO3)on1 (configuration not stated)	1.3	.	0.2	11.8	.	.	.	.	.	.
